Reference: ChEMBL document CHEMBL4428060 (J Med Chem, 2016)

Experiments:
D(2) dopamine receptor = D(2) dopamine receptor (Homo sapiens, UniProt P14416); assay: Displacement of [3H]N-methylspiperone from human dopamine D2L receptor expressed in HEK293 cell membranes incubated for 1 hr by liquid scintillation counting analysis
How it was run: (§1)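 Membranes from HEK293 cells stably expressing human D2LR, D3R or D4.4R, 10 μg protein (D2LR, D3R) or 20 μg (D4.4R) per tube, in EBSS pH 7.4 with 0.2 mM sodium metabisulfite. [3H]N-methylspiperone 0.4 nM final. 13 half-log dilutions, 100 μM–100 pM or 10 μM–10 pM final. 10 μM butaclamol defined nonspecific binding. Triplicates, 1 h at room temperature, GF/B filtration. Ki by Cheng-Prusoff from IC50, at least three independent experiments.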

D(3) dopamine receptor [1] = molecular target: T1, D(3) dopamine receptor (Homo sapiens, UniProt P35462); assay: Displacement of [3H]N-methylspiperone from human dopamine D3 receptor expressed in HEK293 cell membranes incubated for 1 hr by liquid scintillation counting analysis; how it was run: as §1
D(4) dopamine receptor = molecular target: T2, D(4) dopamine receptor (Homo sapiens, UniProt P21917); assay: Displacement of [3H]N-methylspiperone from human dopamine D4.4 receptor expressed in HEK293 cell membranes incubated for 1 hr by liquid scintillation counting analysis; how it was run: as §1
T2 sequence (P21917 whole entry): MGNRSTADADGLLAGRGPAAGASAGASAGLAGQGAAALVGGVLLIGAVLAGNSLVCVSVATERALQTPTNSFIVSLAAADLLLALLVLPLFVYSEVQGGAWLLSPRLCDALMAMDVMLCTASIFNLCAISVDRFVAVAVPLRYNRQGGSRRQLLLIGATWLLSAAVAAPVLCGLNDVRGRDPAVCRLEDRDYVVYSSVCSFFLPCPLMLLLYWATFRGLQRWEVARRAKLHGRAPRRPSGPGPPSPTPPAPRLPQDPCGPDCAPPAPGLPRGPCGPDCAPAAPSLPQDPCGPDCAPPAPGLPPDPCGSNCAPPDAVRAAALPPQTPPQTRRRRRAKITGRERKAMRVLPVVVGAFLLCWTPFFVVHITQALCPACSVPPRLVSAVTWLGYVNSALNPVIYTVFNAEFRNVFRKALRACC

Homo sapiens [2] = species on record: Homo sapiens; assay: Selectivity ratio of Ki for human dopamine D2L receptor to Ki for human dopamine D3 receptor expressed in HEK293 cell membranes; format: cell-based
How it was run: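 Competition binding on membranes from HEK293 cells stably expressing human D2LR or D3R; 10 μg protein per tube in EBSS with 0.2 mM sodium metabisulfite, [3H]N-methylspiperone 0.4 nM final, 1 h at room temperature, GF/B filtration, scintillation counting.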

Homo sapiens [3] = species on record: Homo sapiens; assay: Selectivity ratio of Ki for human dopamine D4.4 receptor to Ki for human dopamine D3 receptor expressed in HEK293 cell membranes; format: cell-based
Homo sapiens [4] = species on record: Homo sapiens; assay: Selectivity ratio of Ki for human dopamine D4.4 receptor to Ki for human dopamine D2L receptor expressed in HEK293 cell membranes; format: cell-based
[5] = molecular target: T3, 5-hydroxytryptamine receptor 1A (Homo sapiens, UniProt P08908); assay: Displacement of [3H]-8-OH-DPAT from 5-HT1A receptor (unknown origin)
T3 sequence (P08908 whole entry): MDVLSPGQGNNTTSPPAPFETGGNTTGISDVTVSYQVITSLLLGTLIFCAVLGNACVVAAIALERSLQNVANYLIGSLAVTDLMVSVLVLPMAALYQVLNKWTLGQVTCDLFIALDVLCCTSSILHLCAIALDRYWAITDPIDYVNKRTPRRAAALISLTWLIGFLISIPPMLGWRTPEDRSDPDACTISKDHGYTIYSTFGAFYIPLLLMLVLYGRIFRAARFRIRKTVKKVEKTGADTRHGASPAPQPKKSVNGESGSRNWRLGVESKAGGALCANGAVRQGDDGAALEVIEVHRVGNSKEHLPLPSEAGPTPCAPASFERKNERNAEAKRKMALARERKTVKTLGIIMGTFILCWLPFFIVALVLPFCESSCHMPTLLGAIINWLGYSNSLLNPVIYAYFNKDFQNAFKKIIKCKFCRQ

[6] = molecular target: 5-hydroxytryptamine receptor 2A (Homo sapiens, UniProt P28223); assay: Displacement of [125I]DOI from 5-HT2A receptor (unknown origin)
[7] = molecular target: T4, 5-hydroxytryptamine receptor 2C (Homo sapiens, UniProt P28335); assay: Displacement of [125I]DOI from 5-HT2C receptor (unknown origin)
T4 sequence (P28335 whole entry): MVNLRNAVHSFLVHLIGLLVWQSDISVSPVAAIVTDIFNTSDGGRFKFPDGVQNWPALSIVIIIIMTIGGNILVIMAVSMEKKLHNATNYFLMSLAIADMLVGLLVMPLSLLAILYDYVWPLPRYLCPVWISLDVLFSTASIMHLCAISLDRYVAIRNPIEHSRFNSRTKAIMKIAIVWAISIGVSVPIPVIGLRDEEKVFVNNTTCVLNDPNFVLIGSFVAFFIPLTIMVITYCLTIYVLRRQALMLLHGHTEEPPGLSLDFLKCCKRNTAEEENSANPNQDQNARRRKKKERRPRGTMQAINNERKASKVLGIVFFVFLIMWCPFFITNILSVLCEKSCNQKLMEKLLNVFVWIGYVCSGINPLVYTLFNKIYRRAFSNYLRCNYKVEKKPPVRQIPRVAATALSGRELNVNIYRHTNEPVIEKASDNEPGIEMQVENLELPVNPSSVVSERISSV

D(3) dopamine receptor [8] = molecular target: T1, D(3) dopamine receptor; assay: Agonist activity at human dopamine D3 receptor expressed in CHO cells assessed as stimulation of mitogenesis incubated for 16 hrs in presence of [3H]thymidine by scintillation spectrometric analysis; format: cell-based; parameters: concentration or dose not given beside the values
[9] = molecular target: T5, 5-hydroxytryptamine receptor 1A (Homo sapiens) (UniProt P08908); assay: (§2) Agonist activity at 5-HT1A receptor (unknown origin) by [35S]GTPgammaS binding assay; format: functional; parameters: concentration or dose not given beside the values
T5 sequence (whole entry): T3 sequence (P08908 whole entry)

D(3) dopamine receptor [10] = molecular target: T1, D(3) dopamine receptor; assay: Antagonist activity at human dopamine D3 receptor expressed in CHO cells assessed as inhibition of quinpirole-stimulated mitogenesis incubated for 16 hrs in presence of [3H]thymidine by scintillation spectrometric analysis; format: cell-based
[11] = molecular target: T3, 5-hydroxytryptamine receptor 1A; assay: as §2; format: functional

T1 sequence (P35462 whole entry): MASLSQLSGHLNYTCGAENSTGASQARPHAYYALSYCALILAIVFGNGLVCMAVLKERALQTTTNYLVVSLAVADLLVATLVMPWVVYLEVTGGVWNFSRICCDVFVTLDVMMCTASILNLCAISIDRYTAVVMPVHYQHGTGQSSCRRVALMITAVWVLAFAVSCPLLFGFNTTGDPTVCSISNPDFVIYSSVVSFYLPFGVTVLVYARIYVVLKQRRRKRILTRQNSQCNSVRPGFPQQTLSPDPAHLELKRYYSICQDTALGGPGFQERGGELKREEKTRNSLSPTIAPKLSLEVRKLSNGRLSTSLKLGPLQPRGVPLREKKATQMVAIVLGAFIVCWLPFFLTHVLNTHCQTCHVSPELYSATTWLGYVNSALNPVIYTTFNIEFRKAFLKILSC
5-hydroxytryptamine receptor 2A, sequence (P28223 whole entry): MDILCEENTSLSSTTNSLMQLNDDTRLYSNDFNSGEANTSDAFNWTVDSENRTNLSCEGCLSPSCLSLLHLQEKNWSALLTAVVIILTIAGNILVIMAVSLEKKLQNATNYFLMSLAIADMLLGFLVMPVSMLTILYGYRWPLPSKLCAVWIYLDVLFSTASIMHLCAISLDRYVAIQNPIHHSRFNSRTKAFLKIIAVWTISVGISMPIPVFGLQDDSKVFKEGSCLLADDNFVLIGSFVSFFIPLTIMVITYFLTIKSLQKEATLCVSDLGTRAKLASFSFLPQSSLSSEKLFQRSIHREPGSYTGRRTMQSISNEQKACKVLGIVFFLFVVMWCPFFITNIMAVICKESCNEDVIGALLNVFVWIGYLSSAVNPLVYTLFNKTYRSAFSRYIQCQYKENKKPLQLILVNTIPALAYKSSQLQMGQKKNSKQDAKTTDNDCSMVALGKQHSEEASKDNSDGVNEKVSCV
D(2) dopamine receptor, sequence (P14416 whole entry): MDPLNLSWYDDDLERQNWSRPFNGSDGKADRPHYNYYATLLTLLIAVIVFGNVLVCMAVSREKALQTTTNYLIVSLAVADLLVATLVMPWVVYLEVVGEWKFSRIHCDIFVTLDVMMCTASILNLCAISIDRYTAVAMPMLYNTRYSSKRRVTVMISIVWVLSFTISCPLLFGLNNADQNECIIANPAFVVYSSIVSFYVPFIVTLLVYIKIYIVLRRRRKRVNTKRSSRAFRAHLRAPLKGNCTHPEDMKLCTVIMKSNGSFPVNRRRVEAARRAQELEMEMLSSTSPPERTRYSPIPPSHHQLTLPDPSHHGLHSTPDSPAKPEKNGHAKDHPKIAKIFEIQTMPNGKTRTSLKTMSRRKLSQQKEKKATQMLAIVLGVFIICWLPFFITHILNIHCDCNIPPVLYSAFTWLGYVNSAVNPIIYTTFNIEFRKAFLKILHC

CCc1cc(Cl)c(OC)c(N2CCNCC2)c1
Ki (D(2) dopamine receptor): 0.619 µM
Ki (D(3) dopamine receptor [1]): 0.446 µM
Ki (D(4) dopamine receptor): 2.3 µM
Ratio Ki (Homo sapiens [2]): 1.4
Ratio Ki (Homo sapiens [3]): 5.2
Ratio Ki (Homo sapiens [4]): 3.7
Ki [5]: 3.56 µM
Ki [6]: 0.0904 µM
Ki [7]: 0.0224 µM

CCc1cccc(N2CCN(C/C=C/CNC(=O)c3nc(C)c[nH]3)CC2)c1Cl
Ratio Ki (Homo sapiens [2]): 13

CCc1cccc(N2CCN(CCCCNC(=O)c3cc4ccccc4o3)CC2)c1Cl
Ratio Ki (Homo sapiens [2]): 41
Activity (D(3) dopamine receptor [8]): 31.2%
Activity [9]: 99.4%

CCc1cccc(N2CCN(CCCCNC(=O)c3cn4ccccc4n3)CC2)c1Cl
Ratio Ki (Homo sapiens [2]): 17

CCc1cccc(N2CCN(CCCCNC(=O)c3nc(C)c[nH]3)CC2)c1Cl
Ratio Ki (Homo sapiens [2]): 20

CCc1cccc(N2CCN(CCC(O)CNC(=O)c3cc4ccccc4[nH]3)CC2)c1Cl (stereo not drawn)
Ratio Ki (Homo sapiens [2]): 34

CCc1cc(Cl)c(OC)c(N2CCN(CCCCNC(=O)c3cc4ccccc4[nH]3)CC2)c1
Ratio Ki (Homo sapiens [2]): 82
Activity (D(3) dopamine receptor [8]): 5.8%

CCc1cc(Cl)c(OC)c(N2CCN(C)CC2)c1
Ki (D(2) dopamine receptor): 0.233 µM
Ki (D(3) dopamine receptor [1]): 0.179 µM
Ki (D(4) dopamine receptor): 0.4 µM
Ratio Ki (Homo sapiens [2]): 1.3
Ratio Ki (Homo sapiens [3]): 2.2
Ratio Ki (Homo sapiens [4]): 1.7
Activity (D(3) dopamine receptor [8]): 15.2%
EC50 (D(3) dopamine receptor [8]): > 9 µM
IC50 (D(3) dopamine receptor [10]): 1.84 µM
Ki [5]: 4.4 µM
Ki [6]: 0.14 µM
Ki [7]: 0.0172 µM

CCCCN1CCN(c2cccc(CC)c2Cl)CC1
Ki (D(2) dopamine receptor): 0.00293 µM
Ki (D(3) dopamine receptor [1]): 0.000363 µM
Ki (D(4) dopamine receptor): 0.0651 µM
Ratio Ki (Homo sapiens [2]): 8.1
Ratio Ki (Homo sapiens [3]): 179
Ratio Ki (Homo sapiens [4]): 22
Activity (D(3) dopamine receptor [8]): 29.1%
EC50 (D(3) dopamine receptor [8]): 0.59 µM
IC50 (D(3) dopamine receptor [10]): 0.063 µM
Ki [5]: 0.037 µM
Ki [6]: 0.053 µM
Ki [7]: 0.222 µM
Activity [9]: 90.8%
EC50 [11]: 0.048 µM

CCc1cc(Cl)c(OC)c(N2CCN(CC(O)CCNC(=O)c3cc4ccccc4o3)CC2)c1 (stereo not drawn)
Ratio Ki (Homo sapiens [2]): 45
Activity (D(3) dopamine receptor [8]): 3.6%
EC50 (D(3) dopamine receptor [8]): > 7.1 µM

CCc1c[nH]c(C(=O)NCCCCN2CCN(c3cccc(CC)c3Cl)CC2)n1
Ratio Ki (Homo sapiens [2]): 11
